These results are taken from ChEMBL document CHEMBL4049429, “Enantiospecific Recognition at the A2B Adenosine Receptor by Alkyl 2-Cyanoimino-4-substituted-6-methyl-1,2,3,4-tetrahydropyrimidine-5-carboxylates” (J Med Chem, 2017).

Assay [1] deals with Adenosine receptor A2a (Homo sapiens) (UniProt P29274). Kind of assay: Displacement of [3H]4-(2-[7-amino-2-(2-furyl)[1,2,4]triazolo[2,3-a][1,3,5]triazin-5-ylamino]ethyl)phenol from human adenosine A2A receptor expressed in human Hela cell membranes at 1 uM after 30 mins. A digest of the protocol:
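Membranes from HeLa cells expressing human A2A receptor, labelled with 3 nM radioligand. Nonspecific binding defined with 50 μM NECA. Incubated 25 °C, 30 min. Percent inhibition of specific binding at 1 μM, average of n = 2.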

The target of assay [2] is T1, Adenosine receptor A1 (Homo sapiens) (UniProt P30542).
T1 sequence (whole entry): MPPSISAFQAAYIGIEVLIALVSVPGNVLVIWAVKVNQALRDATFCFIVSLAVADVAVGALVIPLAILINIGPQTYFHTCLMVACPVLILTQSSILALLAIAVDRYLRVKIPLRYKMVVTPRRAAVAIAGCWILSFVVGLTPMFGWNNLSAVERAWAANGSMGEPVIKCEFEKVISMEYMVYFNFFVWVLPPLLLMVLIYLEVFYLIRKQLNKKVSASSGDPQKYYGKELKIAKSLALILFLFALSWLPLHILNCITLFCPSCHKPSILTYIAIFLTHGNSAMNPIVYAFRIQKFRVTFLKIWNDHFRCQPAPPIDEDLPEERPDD
Kind of assay: Displacement of [3H]DPCPX from human adenosine A1 receptor expressed in CHO cell membranes at 1 uM after 60 mins. A digest of the protocol:
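Membranes from CHO cells expressing human A1 receptor, labelled with 2 nM [3H]DPCPX. Nonspecific binding defined with 10 μM R-PIA. Incubated 25 °C, 60 min. Percent inhibition of specific binding at 1 μM, average of n = 2.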

Assay [3] concerns the target T2, Adenosine receptor A2b (Homo sapiens, UniProt P29275).
T2 sequence (P29275 whole entry): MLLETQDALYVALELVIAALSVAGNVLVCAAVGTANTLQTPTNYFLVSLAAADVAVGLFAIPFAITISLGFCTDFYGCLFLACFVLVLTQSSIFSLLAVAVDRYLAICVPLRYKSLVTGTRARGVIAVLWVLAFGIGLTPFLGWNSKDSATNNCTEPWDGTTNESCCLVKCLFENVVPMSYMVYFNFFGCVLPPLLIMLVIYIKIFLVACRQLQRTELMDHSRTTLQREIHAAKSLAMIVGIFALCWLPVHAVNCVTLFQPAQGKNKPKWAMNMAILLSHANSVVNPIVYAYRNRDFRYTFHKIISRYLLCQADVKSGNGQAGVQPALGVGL
Kind of assay: Displacement of [3H]DPCPX from human adenosine A2B receptor expressed in HEK293 cell membranes after 30 mins.

Assay [4] concerns the target T3, Adenosine receptor A3 (Homo sapiens) (UniProt P0DMS8).
T3 sequence (whole entry): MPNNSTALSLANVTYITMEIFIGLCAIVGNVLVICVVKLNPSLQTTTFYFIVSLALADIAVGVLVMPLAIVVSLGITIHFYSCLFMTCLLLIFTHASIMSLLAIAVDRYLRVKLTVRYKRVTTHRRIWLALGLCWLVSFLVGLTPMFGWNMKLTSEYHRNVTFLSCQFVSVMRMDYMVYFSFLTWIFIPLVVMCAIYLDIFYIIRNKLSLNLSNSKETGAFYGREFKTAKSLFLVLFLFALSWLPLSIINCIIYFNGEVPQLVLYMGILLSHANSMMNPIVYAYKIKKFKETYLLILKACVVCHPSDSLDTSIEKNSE
Kind of assay: Displacement of [3H]NECA from human adenosine A3 receptor expressed in human Hela cell membranes at 1 uM after 180 mins. Put shortly: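 Membranes from HeLa cells expressing human A3 receptor, labelled with 30 nM [3H]NECA. Nonspecific binding defined with 100 μM R-PIA. Incubated 25 °C, 180 min. Percent inhibition of specific binding at 1 μM, average of n = 2.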

The target in assay [5] is T4, Adenosine receptor A2b (Homo sapiens) (UniProt P29275).
T4 sequence (whole entry): T2 sequence (P29275 whole entry)
Put plainly: Displacement of [3H]DPCPX from human adenosine A2B receptor expressed in HEK293 cell membranes at 1 uM after 30 mins. Put shortly: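 HEK-293 membranes expressing human A2B receptor, labelled with 35 nM [3H]DPCPX. Nonspecific binding with 400 μM NECA. 25 °C, 30 min. Percent inhibition of specific binding at 1 μM, average of n = 2.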
(Loss of bound radioactivity is the signal in a displacement assay; it reports binding, not function.)

In assay [6] the target is T4, Adenosine receptor A2b (Homo sapiens). Kind of assay: Antagonist activity at human adenosine A2B receptor expressed in HEK293 cell […] assessed as inhibition of NECA-stimulated cAMP accumulation preincubated for 15 mins followed by NECA stimulation for 15 mins by enzyme immunoassay. It counts as functional, cell-based. Put shortly: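 Whole HEK-293 cells transfected with human A2B receptor, grown at 37 °C, 5% CO2 in EMEM F-12 with 10% FCS and 1% L-glutamine. Washed, then preincubated 15 min at 37 °C in EMEM-F12/25 mM HEPES pH 7.4 with 30 μM rolipram plus test compound. Stimulated with 10 μM NECA for 15 min. Lysed, intracellular cAMP read by enzyme immunoassay at 450 nm. KB derived from IC50 by the Leff and Dougall method. n = 3, each in duplicate.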
Background: cAMP levels reflect the balance of adenylyl cyclase and phosphodiesterase activity.

Adenosine receptor A2a (Homo sapiens), sequence (P29274 whole entry): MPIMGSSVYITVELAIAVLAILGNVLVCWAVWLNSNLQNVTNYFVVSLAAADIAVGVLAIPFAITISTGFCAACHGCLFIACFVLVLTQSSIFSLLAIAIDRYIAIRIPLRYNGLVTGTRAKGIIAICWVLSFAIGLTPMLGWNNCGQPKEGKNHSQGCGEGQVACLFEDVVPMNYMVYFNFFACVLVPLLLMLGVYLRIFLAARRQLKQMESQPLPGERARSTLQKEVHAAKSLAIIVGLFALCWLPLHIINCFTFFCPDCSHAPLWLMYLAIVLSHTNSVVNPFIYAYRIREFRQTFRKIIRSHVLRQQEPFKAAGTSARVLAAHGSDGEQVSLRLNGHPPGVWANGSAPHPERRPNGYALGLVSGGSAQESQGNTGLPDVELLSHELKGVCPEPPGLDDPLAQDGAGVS

A word on the inhibition: it is how much of the control response was suppressed. Read a low inhibition as a response near the control. The term Ki denotes a dissociation constant, usually derived from enzyme kinetics or from competition with a known ligand. Read a low Ki as a stronger hold on the target. Consider `CC1=C(C(=O)OC(C)C)[C@@H](c2ccco2)N/C(=N/C#N)N1`, for which the values for the inhibition in assay [1], in assay [2] and in assay [4] were 4%, 2% and 4%, respectively. The inhibitory constant (Ki) in assay [3] is 15.1 nM.
Regarding `CC1=C(C(=O)OC(C)C)C(C2CCCC2)NC(=O)N1` (stereo unspecified), the inhibition in assay [1] was 1%; in assay [2] it was 1%; in assay [5], 3%; in assay [4], 7%.
As for `CC1=C(C(=O)OC(C)C)C(c2ccccc2)NC(=O)N1` (stereo unspecified), the inhibition in assay [1] turned out to be 1%; in assay [2], 2%; in assay [5] it was 2%; in assay [4], 2%.
Turning to `CC1=C(C(=O)OC(C)C)C(c2ccco2)NC(=O)N1` (stereo unspecified), the inhibition in assay [1] amounted to 30%; in assay [2], 20%; in assay [4], 1%.
On to `CC1=C(C(=O)OC(C)C)C(c2ccsc2)NC(=O)N1` (stereo unspecified), for which the inhibition in assay [4] was found to be 1%.
Take `CC1=C(C(=O)OC(C)C)[C@H](c2ccco2)N/C(=N/C#N)N1`: the inhibition in assay [1] was determined as 10%; in assay [2] it was 18%; in assay [5] it was 23%; in assay [4], 1%.
For `CCOC(=O)C1=C(C)NC(=O)NC1C1CCCC1` (stereo unspecified), the inhibition in assay [1] was 1%; in assay [2], 3%; in assay [5], 2%; in assay [4], 18%.
For `CCOC(=O)C1=C(C)NC(=O)NC1c1ccccc1` (stereo unspecified), the inhibition in assay [1] is 10%; in assay [2] it was 1%; in assay [5], 2%; in assay [4], 2%.
Regarding `CCOC(=O)C1=C(C)NC(=O)NC1c1ccco1` (stereo unspecified), the inhibition stood at 41% in assay [1] and 18% in assay [2].
As for `CCOC(=O)C1=C(C)NC(=O)NC1c1cccs1` (stereo unspecified), the results for the inhibition in assay [2], in assay [5] and in assay [4] were 1%, 44% and 1%, respectively.
`CCOC(=O)C1=C(C)NC(=O)NC1c1ccoc1` (stereo unspecified) showed an inhibition in assay [1] of 39%.
On to `CCOC(=O)C1=C(C)NC(=O)NC1c1ccsc1` (stereo unspecified), for which the values for the inhibition in assay [1], in assay [2] and in assay [4] were 39%, 22% and 24%, respectively.
A word on the Kb: it is the equilibrium dissociation constant of an antagonist, usually derived from a functional assay. As to `CC1=C(C(=O)OC(C)C)C(c2ccco2)N/C(=N/C#N)N1` (racemic), the results for the inhibition in assay [1], in assay [2] and in assay [4] were 19%, 21% and 4%, respectively. The antagonist dissociation constant (Kb) in assay [6] came to 116 nM. Also, in assay [3], the inhibitory constant (Ki) was determined as 24.3 nM.
As to `CCOC(=O)C1=C(C)N/C(=N\C#N)NC1c1ccoc1` (racemic), the inhibition amounted to 31% in assay [1], 28% in assay [2] and 14% in assay [4]. Besides, in assay [3], the affinity corresponds to a Ki of 102 nM.
The matching figures for `CCOC(=O)C1=C(C)N/C(=N\C#N)NC1c1cccs1` (racemic): 33%, 26%, 3% and 51 nM.
The matching figures for `CCOC(=O)C1=C(C)N/C(=N\C#N)NC1c1ccsc1` (racemic): 30%, 29%, 23% and 461 nM.
The matching figures for `CCOC(=O)C1=C(C)N/C(=N\C#N)NC1c1ccco1` (racemic): 20%, 27%, 20% and 900 nM.
Take `CC1=C(C(=O)OC(C)C)C(c2cccs2)N/C(=N/C#N)N1` (racemic): the inhibition in assay [1] was 16%; in assay [2] it was 31%; in assay [4], 27%. The compound also gave an inhibition constant (Ki) in assay [3] of 349 nM.
The matching figures for `CC1=C(C(=O)OC(C)C)C(c2ccoc2)N/C(=N/C#N)N1` (racemic): 25%, 34%, 41% and 59.4 nM.
Consider `CC1=C(C(=O)OC(C)C)C(c2ccsc2)N/C(=N/C#N)N1` (racemic), for which the inhibition in assay [1] amounted to 18%; in assay [2], 11%; in assay [4], 13%. The inhibition constant Ki in assay [3] worked out at 647 nM.
For `CC1=C(C(=O)OC(C)C)C(C2CCCC2)N/C(=N/C#N)N1` (racemic), the inhibition came out at 5% in assay [1], 3% in assay [2], 11% in assay [5] and 3% in assay [4].
With `CC1=C(C(=O)OC(C)C)C(c2ccccc2)N/C(=N/C#N)N1` (racemic), the inhibition in assay [1] amounted to 12%; in assay [2] it was 20%; in assay [5] it was 32%; in assay [4] it was 6%.
The matching figures for `CCOC(=O)C1=C(C)N/C(=N\C#N)NC1C1CCCC1` (racemic): 10%, 11%, 19% and 4%.
For the compound `CCOC(=O)C1=C(C)N/C(=N\C#N)NC1c1ccccc1` (racemic), the inhibition was found to be 13% in assay [1], 18% in assay [2], 25% in assay [5] and 13% in assay [4].
